The results in this text go back to ChEMBL document CHEMBL1148474, “Small molecule mitochondrial F1F0 ATPase hydrolase inhibitors as cardioprotective agents. Identification of 4-(N-arylimidazole)-substituted benzopyran derivatives as selective hydrolase inhibitors” (J Med Chem, 2004).

As usually defined, the IC50 is the point on the concentration scale where inhibition reaches its midpoint.

Test [1] is described as follows: Inhibitory concentration towards rat mitochondrial F1F0-ATP synthase using a hexokinase / glucose-6-phosphate dehydrogenase coupled assay. In short, it runs like this: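 ATP synthesis was run in 10 mM HEPES pH 8. Diluted enzyme was mixed with glucose, MgCl2, KPO4, potassium succinate and AMP (to block adenylate kinase) and incubated 30 min with gentle shaking. Inhibitor was then added from 50% DMSO (final DMSO 5%) for 15 min. Coupling enzymes started the reaction, and the rise in A340 was monitored.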

Test [2] has as its target Mitochondrial F1F0 ATP synthase (Rattus norvegicus). Nature of the test: Inhibitory concentration towards rat mitochondrial F1F0 ATP hydrolase using a pyruvate kinase / lactate dehydrogenase system.
Test [3] in a line: Inhibitory concentration towards rat mitochondrial F1F0-ATP synthase using a pyruvate kinase / lactate dehydrogenase system.

Where only a bound is given, the exact number is not on record here.

The compound `CC1(C)Oc2ccc(S(=O)(=O)N3CCCCC3)cc2[C@H](N(Cc2ncc[nH]2)c2ccc(Cl)cc2)[C@H]1O` registered an IC50 in test [1] of 18 µM.

With `CC1(C)Oc2ccc(C#N)cc2[C@H](/N=C(/NC#N)Nc2ccc(Cl)cc2)[C@H]1O`, the IC50 in test [1] was 12 µM; in test [2] it was above 100 µM.

With `CC1(C)Oc2ccc(C#N)cc2[C@@H](N(Cc2ncc[nH]2)c2ccc(Cl)cc2)[C@@H]1O`, the IC50 in test [1] was found to be 3.8 µM; in test [2], 0.24 µM.

For the compound `CC1(C)Oc2ccc(C#N)cc2[C@H](N(Cc2ncco2)c2ccccc2)[C@H]1O`, the IC50 in test [2] was above 100 µM.

Regarding `CC1(C)Oc2ccc(C#N)cc2[C@@H](N(Cc2ncc[nH]2)c2ccccc2)[C@@H]1O`, half-maximal inhibition in test [2] (IC50) required 4.2 µM.

`CC1(C)Oc2ccc(C#N)cc2[C@H](N(Cc2ncc[nH]2)c2ccccc2)[C@H]1O` came in with an IC50 in test [2] of 2 µM. Against the preceding compound, the IC50 is about 2.1-fold lower.

Regarding `CC1(C)Oc2ccc(C#N)cc2[C@@H](/N=C(\NC#N)Nc2ccc(Cl)cc2)[C@@H]1O`, the figures for the IC50 in test [1] and in test [3] were 30 µM and above 100 µM, respectively.

`CC1(C)Oc2ccc(C#N)cc2C(N(Cc2ncc[nH]2)c2ccc(Cl)cc2)C1O` (racemic): inhibition in test [2] was half-maximal at 470 µM (IC50).

As to `CC1(C)Oc2ccc(C#N)cc2C(Nc2ccc(Cl)cc2)C1O` (racemic), in test [2], the IC50 came out at 45 µM.

For `CC1(C)Oc2ccc(C#N)cc2[C@H](N(Cc2ncc[nH]2)c2ccc(Cl)cc2)[C@H]1O` [BMS-191095], the 50% inhibitory concentration (IC50) in test [1] is 4 µM; in test [2], 0.48 µM.

The compound `COc1ccc(Cl)cc1C(=O)NCCc1ccc(S(=O)(=O)NC(=O)NC2CCCCC2)cc1` [GLYBURIDE] returned an IC50 in test [1] above 100 µM.
